Results as given in PMC10193968 (Proceedings of the National Academy of Sciences of the …, 2023).
Each block holds one compound with its values, some of them ahead of it.

Experiments:
S. frugiperda males = settings: presence at 1% in synthetic pheromone blends; cited from earlier work
[1] = tested on: AncOR5_75 V79L_A143T_A204V; assay type: cell-based; settings: 10^−5 M solution; panel of six S. littoralis pheromone compounds
Procedure, shortened: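 Mutation introduced into the pCS2+ ancestral-receptor plasmid and confirmed by Sanger sequencing. Capped cRNA made with SP6 from NotI-linearized template, coexpressed with SlitOrco in Xenopus oocytes. Two-electrode voltage-clamp inward currents to six compounds at 10^-5 M, diluted from 0.1 M DMSO stocks into Ringer's (HEPES, pH 7.6). Ringer's with 0.01% DMSO as negative control. Tuning compared by principal component analysis.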

SlituOR5 [2] = assay: Single-sensillum recordings on Drosophila at1 OSNs expressing SlituOR5; assay type: cell-based, S. litura; settings: 10 μg loaded in the stimulus cartridge; panel of 26 pheromone compounds
AncOR75 = assay type: cell-based, ancestor of S. littoralis and S. litura; settings: doses 10 ng to 100 µg in the stimulus cartridge
Procedure, shortened: (§1)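 Dose–response by single-sensillum extracellular recording from at1 OSNs of flies expressing the receptor transgene instead of Or67d (UAS-Or crossed to Or67d-GAL4). Flies reared at 25 °C, 12 h:12 h light:dark. Stimuli lasted 500 ms, delivered from filter-paper cartridges loaded with 10 ng to 100 µg pheromone diluted in hexane.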

AncOR5_75 = assay type: cell-based, ancestor of S. littoralis and S. litura; settings: doses 10 ng to 100 µg in the stimulus cartridge
Procedure, shortened: as §1

SlitOR5 = assay: Single-sensillum recordings on Drosophila at1 OSNs expressing SlitOR5; assay type: cell-based, S. littoralis; settings: 10 μg loaded in the stimulus cartridge; panel of 26 pheromone compounds
Procedure, shortened: (§2)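 Receptor expressed in Drosophila at1 OSNs in place of Or67d (UAS-Or × Or67d-GAL4, double homozygous). Flies kept on cornmeal–yeast–agar at 25 °C, 12 h:12 h light:dark. Single-sensillum extracellular recording with 500 ms stimulation from Pasteur-pipette cartridges holding 10 µg compound (hexane dilution) on filter paper. Panel of 26 pheromone compounds. Active if different from solvent alone (one-way ANOVA, Dunnett's post hoc).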

SlitOR75 = assay: Single-sensillum recordings on Drosophila at1 OSNs expressing SlitOR75; assay type: cell-based, S. littoralis; settings: 10 μg loaded in the stimulus cartridge; panel of 26 pheromone compounds
Procedure, shortened: as §2

SlituOR75 = assay: Single-sensillum recordings on Drosophila at1 OSNs expressing SlituOR75; assay type: cell-based, S. litura; settings: 10 μg loaded in the stimulus cartridge; panel of 26 pheromone compounds
Procedure, shortened: as §2

AncOR5 [3] = assay: Single-sensillum recordings on Drosophila at1 OSNs expressing resurrected AncOR5; assay type: cell-based, ancestor of S. littoralis and S. litura; settings: 10 μg loaded in the stimulus cartridge; panel of 26 pheromone compounds
AncOR5 [4] = assay: Two-electrode voltage-clamp on Xenopus oocytes coexpressing AncOR5 and SlitOrco; assay type: cell-based, ancestor of S. littoralis and S. litura
AncOR5_75_mut8x = assay type: cell-based; settings: read-out: EC50, AncOR5_75_mut8x; Xenopus oocytes, concentrations 10^–8 to 10^–4 M
SlituOR5 [5] = assay: Two-electrode voltage-clamp on Xenopus oocytes expressing SlituOR5; assay type: cell-based, S. litura; settings: 10^–4 M; panel of 13 pheromone compounds; confirms the Drosophila OSN profile
SfruOR5 = assay: Two-electrode voltage-clamp on Xenopus oocytes expressing SfruOR5; assay type: cell-based, S. frugiperda; settings: 10^–4 M; panel of 13 pheromone compounds; confirms the Drosophila OSN profile
SexiOR5 = assay: Two-electrode voltage-clamp on Xenopus oocytes expressing SexiOR5; assay type: cell-based, S. exigua; settings: 10^–4 M; panel of 13 pheromone compounds; confirms the Drosophila OSN profile
S. exigua males = settings: cited from earlier work
[6] = tested on: S. littoralis and S. litura males; settings: detection of the compound; cited from earlier work
S. littoralis males = settings: traps baited with their own sex pheromones; cited from earlier work
S. litura males = settings: traps baited with their own sex pheromones; cited from earlier work

SMILES: CC/C=C/CCCCCCCCCCOC(C)=O [(E)-11-14:OAc, (E)-11-tetradecenyl acetate]
- Proportion of males approaching the source in wind tunnel (S. frugiperda males): strongly increased the proportion of males approaching the source

SMILES: C/C=C/C/C=C\CCCCCCCCOC(C)=O [(Z,E)-9,12-14:OAc, (Z,E)-9,12-tetradecadienyl acetate]
- Inward current, triple-mutant V79L_A143T_A204V [1]: narrow tuning

SMILES: CC/C=C\C=C/CCCCCCCCOC(C)=O [(Z,Z)-9,11-14:OAc, (Z,Z)-9,11-tetradecadienyl acetate]
- Action potential frequency of at1 OSNs expressing SlituOR5 (SlituOR5 [2]): significant yet minor response
- Activation threshold / sensitivity, dose–response of AncOR75 (AncOR75): best ligand
- Activation threshold / sensitivity, dose–response of AncOR5_75 (AncOR5_75): best ligand

- EC50 (AncOR5 [4]; read-out: EC50, AncOR5, Xenopus oocytes, concentrations 10^–8 to 10^–4 M): 1.1 µM
- EC50 (AncOR5_75_mut8x): 0.4 µM
SMILES: CC/C=C/C=C\CCCCCCCCOC(C)=O [(Z,E)-9,11-14:OAc, (Z,E)-9,11-tetradecadienyl acetate]
- Action potential frequency of at1 OSNs expressing SlitOR5 (SlitOR5): strong responses
- Action potential frequency of at1 OSNs expressing SlituOR5 (SlituOR5 [2]): strong responses
- Action potential frequency of at1 OSNs expressing SlitOR75 (SlitOR75): low responses
- Action potential frequency of at1 OSNs expressing SlituOR75 (SlituOR75): low responses
- Action potential frequency of at1 OSNs expressing AncOR5 (AncOR5 [3]): responded specifically
- Activation threshold / sensitivity, dose–response of AncOR75 (AncOR75): same activation threshold as AncOR5
- Activation threshold / sensitivity, dose–response of AncOR5_75 (AncOR5_75): same activation threshold as AncOR5
- Inward current, AncOR5 (AncOR5 [4]; 10^−5 M solution, panel of six S. littoralis pheromone compounds): specifically responded
- Response spectrum (inward current), SlituOR5 (SlituOR5 [5]): narrowly tuned
- Response spectrum (inward current), SfruOR5 (SfruOR5): can bind
- Response spectrum (inward current), SexiOR5 (SexiOR5): can bind
- Effect on trap catches of S. exigua males (S. exigua males): decreases trap catches
- Male attraction [6]: necessary and sufficient to trigger male attraction

SMILES: CC/C=C\CCCCCCCCCCOC(C)=O [(Z)-11-14:OAc, (Z)-11-tetradecenyl acetate]
- Response spectrum (inward current), SfruOR5 (SfruOR5): best SfruOR5 ligands
- Proportion of males approaching the source in wind tunnel (S. frugiperda males): strongly increased the proportion of males approaching the source

SMILES: CCCC/C=C\CCCCCCCCO [(Z)-9-14:OH, (Z)-9-tetradecen-1-ol]
- Effect on trap catches of S. littoralis males (S. littoralis males): reduces catches in traps
- Effect on trap catches of S. litura males (S. litura males): reduces catches in traps
